In article PMC6368469 (Journal of clinical pharmacology, 2018):
“And” between values parts separate entries of the source, which are not always exact repeats. Equal entries are not always repeated. Structures can show the parent of a compound that is named as a salt. Where two headings read alike, the source gives them in different places.

What was measured:
[1] = assay type: in vivo, human; details: for Cmax / Cmin / AUC(0-t): plasma; for Cl/F: dose/AUC0–12
[2] = Umbilical cord blood and maternal plasma concentrations at delivery; assay type: in vivo, human; details: 15 patients, detection limit 0.039 μg/mL; for Detected in maternal plasma samples: number of samples at delivery; for Detected in cord plasma samples: number of samples
[3] = cited from earlier work
HIV = details: cited from earlier work
[4] = Clinical and laboratory safety monitoring of mothers and infants; assay type: in vivo, human
[5] = cited from earlier work; remark: listed apart in the source
[6] = Stability in stored plasma; assay type: in vitro ADME; details: plasma stored at −20°C
Method in brief: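 Human plasma from study participants, stored at −20°C. Test compound and its metabolite were quantified together by reversed-phase HPLC-UV after acetonitrile protein precipitation. Supernatant was injected onto a C-18 column and eluted isocratically with 10mM potassium phosphate pH 4.2:ACN (62:38 v/v) at 1.2 mL/min. Detection was at 206 nm, with a detection limit of 0.039 μg/mL. Validation QC samples spanned multiple concentrations.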

[7] = 1875mg BID 3rd trimester vs 1250mg BID postpartum, (90% CI)
[8] = 3rd trimester, nelfinavir 1875mg BID, median (IQR), n = 18
[9] = postpartum, nelfinavir 1250mg BID, median (IQR), n=16
[10] = 1875mg BID 3rd trimester vs 1250mg BID postpartum, (90% CI), listed as Nelfinavir

## Cc1c(O)cccc1C(=O)N[C@@H](CSc1ccccc1)[C@H](O)CN1C[C@H]2CCCC[C@H]2C[C@H]1C(=O)NC(C)(C)CO [M8, hydroxyl-tert-butylamide]
[1]; [7]
  Cmin geometric mean ratio 3rd trimester/postpartum: 0.78 (0.40–1.26)
[1]; [8]
  M8/NFV AUC ratio: 0.11 (0.08–0.22)
  Cmax: 0.66 (0.48–1.12) μg/mL
  Cmin: 0.11 (0.05–0.15) μg/mL
[1]; [9]
  Cmax: 1.20 (1.07–1.71) μg/mL
  Cmin: 0.14 (0.04–0.21) μg/mL
  M8/NFV AUC ratio: 0.30 (0.17–0.35)
[2]
  Detected in maternal plasma samples: 10
  Detected in cord plasma samples: 3

## CC(C)CN(C[C@@H](O)[C@H](Cc1ccccc1)NC(=O)O[C@H]1CO[C@H]2OCC[C@H]21)S(=O)(=O)c1ccc(N)cc1 [darunavir]
[3]; standard dosing
  AUC and Cmax in pregnancy: substantially decreased

## Cc1c(O)cccc1C(=O)N[C@@H](CSc1ccccc1)[C@H](O)CN1C[C@H]2CCCC[C@H]2C[C@H]1C(=O)NC(C)(C)C [NFV, Nelfinavir mesylate]
HIV
  Activity against HIV: moderately potent activity
[1]; [7]
  AUC0–12 geometric mean ratio 3rd trimester/postpartum: 0.98 (0.71–1.35)
  Cl/F geometric mean ratio 3rd trimester/postpartum: 1.54 (1.12–2.11)
  Cmax geometric mean ratio 3rd trimester/postpartum: 1.06 (0.85–1.34)
  Cmin geometric mean ratio 3rd trimester/postpartum: 0.90 (0.71–1.16)
[1]; [10]
  AUC0–12 geometric mean ratio 3rd trimester/postpartum: 0.98
  Cl/F geometric mean ratio 3rd trimester/postpartum: 1.54
[1]; 3rd trimester, 1875 mg twice daily, 15 of 18
  Participants with AUC0–12 above target (18.5 μg h/mL): 83%
[1]; [8]
  Cl/F: 54.9 (40.4–68.9) L/h
  Cmin: 0.47 (0.35–1.33) μg/mL
[1]; female, human, 1250 mg
  AUC(0-t): 33500 ng·h/mL and 58.9 µM·h
  Cmax: 5000 ng/mL
[1]; female, human, 1875 mg
  AUC(0-t): 34200 ng·h/mL and 60.2 µM·h
[1]; number of pregnant patients
  Patients with increased Cl/F during 3rd trimester compared to the postpartum period: 11 out of 18
[1]; [9]
  Cmin: 0.52 (0.22–0.80) μg/mL
  Cl/F: 37.4 (28.7–43.7) L/h
[1]; postpartum, 1250mg twice daily, 14 of 16
  Participants with AUC0–12 above target (18.5 μg h/mL): 88%
[2]
  Detected in maternal plasma samples: 13 out of 15
  Detected in cord plasma samples: 10 out of 15
[4]; 18 patients
  Grade 3–4 adverse events treatment-related: none were determined to be treatment-related
[4]; increased dose 1875 mg twice daily in third trimester
  Safety concerns: No major safety concerns were noted
[5]; in vivo, 1250 mg
  Subjects meeting the AUC target during the 3rd trimester: 56%
[5]; in vivo
  Placental crossing: crossed the placenta poorly
[5]; non-pregnant historical controls
  10th percentile AUC0–12 (target AUC): 18500 ng·h/mL
[6]
  Stability in plasma: stable

## Cc1cc(C#N)cc(C)c1Oc1nc(Nc2ccc(C#N)cc2)nc(N)c1Br [etravirine]
[3]
  Exposure during pregnancy: increased
